# Assay outcomes as filed in PubChem BioAssay.
# Only some compounds are listed: those with a hit (about 3.9% of all), similar ones and a draw of the others.
# HSF1 activator – increases HSF-1 driven luciferase reporter signal | NIH3T3-HGL HSF-1 luciferase reporter, MG132, 8 h; 100% = twice DMSO control signal | activation, % at 9 µM | 300,000 tested, 1.7% active | AID 504408;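 active = mean replicate activation of at least 50% with a set share of replicates each reaching 50%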;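 note: 0% = median of the neutral control wells and 100% = twice that signal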
# HCV core dimer – HCV core protein dimerization inhibition; TR-FRET GST/Flag-core106 dimerization, 1536-well; inhibition, % at 5 µM; 300,000 tested, 0.33% active;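 active = inhibition above the mean of all tested compounds plus 3 SD, set per screening campaign, cut at about 45% in these data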
#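 Test system: GST/Flag-tagged HCV core106 proteins; Medium: KF-containing HEPES buffer, pH 7.45, DTT, CHAPS, BSA; Times: compound-protein-antibody incubation 4 h at 22.5 °C; Detection: TR-FRET 671 and 617 nm emission; Benchmarks: wells lacking GST-core106 and wells with excess unlabelled core106.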
# HSP90 inh – HSP90 refolding inhibition in rabbit reticulocyte lysate. luciferase refolding luminescence, 3 h. inhibition, % at 5.6 µM. 290,000 tested, 0.91% active;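 active = inhibition above the screen-wide mean plus 3 SD, computed separately per campaign, cut at about 16% in these data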;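 note: 0% = DMSO wells and 100% = 60 µM geldanamycin wells; inhibitors lower the luminescence because luciferase stays unfolded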
# DNA FID counter-1 – displaces DNA intercalator in HCV helicase counter-screen; AID 1845; DNA fluorescent intercalator displacement, fluorescence; 290,000 tested, 0.17% active; inhibition, % at 7.9 µM;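 note: 0% = vehicle and 100% = reference compound; higher means more ethidium bromide displaced from hairpin DNA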
# HSF1 inh – HSF1 inhibition | 300,000 tested, 0.77% active | NIH3T3-HGL HSE-luciferase, MG132-induced, luminescence 8 h; hits give low values | activity change, negative = inhibition, % at 7.5 µM (by protocol);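 active = more than half of replicate wells show activity change below -50%, luminescence cut by over half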;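 note: luciferase reports HSF-1 transcriptional activity via heat shock element; 0% = median of DMSO wells and -100% = zero luminescence signal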
# HCV NS3 hel inh – inhibitors of Hepatitis C virus NS3 helicase; NS3 helicase DNA unwinding, Cy5 molecular beacon fluorescence; 290,000 tested, 0.56% active; inhibition, % at 10.9 µM; AID 1800;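 active = inhibition above the mean of all tested compounds plus 3 SD, set per campaign, cut at about 35% in these data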;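 note: 0% = DMSO wells and 100% = thioflavine S control wells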
#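 Assay system – hepatitis C virus NS3 helicase domain fragment enzyme · Buffer or medium – MOPS pH 6.5, MgCl2, DTT, Tween20, BSA · Reagent – Cy5/quencher beacon DNA duplex and ATP to start · Compound – single 10.9 µM dose · Timing – 1 h at 25 °C · Technique – Cy5 beacon fluorescence read at start and 1 h · Measure – % inhibition of unwinding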
# NS3 helicase cf – confirmation of Hepatitis C virus NS3 helicase inhibitors | inhibition, % at 10.9 µM | shares compounds with HCV NS3 hel inh | NS3 helicase DNA unwinding, Cy5 molecular beacon fluorescence | 1,600 tested, 31% active;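 active = inhibition above the mean of all tested compounds plus 3 SD, cutoff set per campaign, cut at about 36% in these data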
# DNA FID counter-2 – displaces DNA intercalator in HCV helicase counter-screen | shares compounds with HCV NS3 hel inh | DNA fluorescent intercalator displacement, fluorescence | 1,600 tested, 4% active | inhibition, % at 7.9 µM | AID 1945;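 note: 0% = vehicle and 100% = reference compound; higher means more displacement of ethidium bromide from the DNA hairpin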
# FID counter DR – DNA intercalator displacement in dose response; shares compounds with HCV NS3 hel inh; fluorescent intercalator displacement from DNA, fluorescence; IC50, µM; 120 tested, under 10 active; call rule not given here
# Active calls of the source: *; . = no result shown. Cut-off read from the data, not from the text of the source, unless noted: active = inhibition above about 37%; inactive = the rest.
SMILES,HSF1 activator,HCV core dimer,HSP90 inh,DNA FID counter-1,HSF1 inh,HCV NS3 hel inh,NS3 helicase cf,DNA FID counter-2,others
Cc1ccccc1NC(=O)CSc1nnc(-c2ccco2)c(-c2ccco2)n1,35,45,2,-24,17,41*,51*,-8,FID counter DR=>79
O=C(CCCN1C(=O)/C(=C/c2ccco2)SC1=S)Nc1cccc(C(=O)O)c1,-8,2,2,6,-9,56*,88*,4,
CC(C)C[C@@H](COc1ccccc1)N1CCN(C)CCC1=O,-1,0,-4,-2,-1,-7,.,.,
O=c1cc(O)nc(SCc2ccccc2)n1-c1ccc(F)cc1,21,8,-2,-24,11,59*,-2,-22,
N#CC1=C(N)Oc2c(O)cc3ccccc3c2C1c1ccsc1 (stereo unspecified),71*,18,-3,-17,42,38*,-10,19,
CSCC[C@H](NC(=O)OC(C)(C)C)C(=O)N/N=C/c1ccc2nccnc2c1,.,1,5,-3,.,0,.,.,
COC(=O)C1CCN(Cc2ccc(OCCCN3CCN(c4ccc([N+](=O)[O-])cc4)CC3)cc2)CC1,10,-2,0,22,-4,-8,.,.,
COc1ccc(Cl)cc1Nc1nc(-c2sc(NC(=O)CC(C)C)nc2C)cs1,-53,-4,5,-1,-39,1,.,.,
COc1cccc(C(N)=O)c1OC(=O)Cc1ccccc1F,2,0,-2,-3,-3,40*,2,13,
O=C(Nc1nc(-c2ccco2)c(-c2ccco2)s1)C1CCC1,12,8,9,-12,4,58*,47*,19,FID counter DR=>79
C/C(=C\c1ccc(Br)cc1)C(=O)c1c(C)cc(C)[nH]c1=O,4,.,-1,-24,-3,8,.,.,
COc1ccc(CCNC(=O)C2c3ccccc3C(=O)N2CCC(C)C)cc1OC (stereo unspecified),12,-2,-4,-25,12,3,.,.,
O=C(c1ccc2nc(-c3ccco3)c(-c3ccco3)nc2c1)N1CCN(c2ccccc2)CC1,.,25,3,-19,.,41*,65*,-15,FID counter DR=>79
Cn1nc(C(F)(F)F)c(-c2cccc(C(F)(F)F)c2)c1NC(=O)c1nccnc1C(=O)O,-9,3,-6,-27,-1,51*,7,-8,
CC(=O)NCCCC(=O)NNC1CC(=O)N(c2cccc(Cl)c2)C1=O (stereo unspecified),-16,1,-3,-3,-11,5,.,.,
CCOC(=O)C(=CNc1cc(Cl)c(-c2ccco2)c(Cl)c1)C(=O)OCC,44,4,3,-14,4,46*,-5,-20,
O=c1c2cc(Br)ccc2nc(-c2ccc(Cl)cc2)n1O,-1,-5,10,-14,-1,37*,40*,9,
